The test system of one assay is RPE-1 cells. The assay is described as follows: Confocal fluorescence microscopy of Haspin inhibitor-treated RPE-1 cells. In kind it is cell-based. The settings on record: 24 h. The procedure, abridged:
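RPE-1 cells were grown on glass coverslips in DMEM/F12 with 10% FCS to 70% confluence. They were treated 24 h with the Haspin inhibitor from a 500 μM DMSO stock; controls got solvent only. Cells were fixed in 4% formaldehyde, permeabilized in 0.5% Triton X-100, and immunostained for DIDO, ING1 and H3K4me3, with DAPI counterstain. Single confocal layers were imaged with sequential excitation.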

In assay [1] the target is DIDO PHD finger (aa 260–325) (UniProt Q9BTC0). The assay can be described thus: other fluorescence titration.
In assay [2] the target is T1, ING1 PHD finger (Homo sapiens, UniProt Q9UK53).
T1 sequence (Q9UK53 200-279 isoform Q9UK53-2): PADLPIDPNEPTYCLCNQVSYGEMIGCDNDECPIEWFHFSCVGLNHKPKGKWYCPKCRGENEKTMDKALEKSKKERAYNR
The assay can be described thus: 1H,15N HSQC NMR titration. Type of assay: binding. Particulars: 298K, peptide aa 1–12 of H3.

Assay [3] has as its target BPTF PHD finger (UniProt Q12830). The assay is described as follows: histone peptide microarray. Particulars: reference: H3K4me3 peptide.
The target of assay [4] is DIDO PHD finger (UniProt Q9BTC0). The assay is described as follows: histone peptide microarray. Particulars: reference: H3K4me3 peptide.
The target in assay [5] is ING1 PHD finger (UniProt Q9UK53). The assay is described as follows: histone peptide microarray. Particulars: reference: H3K4me3 peptide.
In assay [6] the target is PHF8 PHD finger (UniProt Q9UPP1). The assay is described as follows: histone peptide microarray. Particulars: reference: H3K4me3 peptide.
Assay [7] deals with Rag2 PHD finger (UniProt P21784). The assay is described as follows: histone peptide microarray. Particulars: reference: H3K4me3 peptide.
Assay [8] concerns the target Taf3 PHD finger (UniProt Q5HZG4). The assay is described as follows: histone peptide microarray. Particulars: reference: H3K4me3 peptide.
The target of assay [9] is Rag2 PHD finger (UniProt P21784). The assay can be described thus: biotin-peptide pull-down of GST-reader, anti-GST blot. Particulars: reference: H3K4me3 peptide.
Assay [10] concerns the target BPTF PHD finger (UniProt Q12830). Described as above. Particulars: reference: H3K4me3 peptide; sites T3.
Assay [11] has as its target DIDO PHD finger (UniProt Q9BTC0). The assay is described as above. The settings on record: reference: H3K4me3 peptide; sites T3.
The target of assay [12] is ING1 PHD finger (UniProt Q9UK53). The description is as above. The settings on record: reference: H3K4me3 peptide; sites T3.
Assay [13] concerns the target KDM4A double Tudor domain (DTD) (UniProt O75164). The assay is described as above. Particulars: reference: H3K4me3 peptide; sites T3.
The target in assay [14] is PHF8 PHD finger (UniProt Q9UPP1). Described as above. Particulars: reference: H3K4me3 peptide; sites T3.
In assay [15] the target is Taf3 PHD finger (UniProt Q5HZG4). The assay is described as above. The settings on record: reference: H3K4me3 peptide; sites T3.
Assay [16] addresses ING1 PHD finger (UniProt Q9UK53). The assay can be described thus: in vitro peptide binding, probably NMR titration. Particulars: reference: H3K4me3 peptide (reference implied); sites T3,T6.
Assay [17] deals with T2, PHF8 PHD finger (aa 37–106) (UniProt Q9UPP1 37-106, uniformly 15N-labelled for NMR).
T2 sequence (looked up): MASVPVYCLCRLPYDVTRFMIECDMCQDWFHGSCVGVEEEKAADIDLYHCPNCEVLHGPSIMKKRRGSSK
The assay is described as follows: other fluorescence titration.

Non-standard residues stand in square brackets, D forms with d. No end group written: not given here. Lys(Me3) = C[N+](C)(C)CCCC[C@H](N)C(=O)O; pT = C[C@@H](OP(=O)(O)O)[C@H](N)C(=O)O

Sequence of DIDO PHD finger (aa 260–325) (Q9BTC0 260-325): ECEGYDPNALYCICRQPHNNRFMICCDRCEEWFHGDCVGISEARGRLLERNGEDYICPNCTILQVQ

Regarding `CCCNc1ccc2ncc(-c3ccc4[nH]ncc4c3)n2n1` [CHR6494], in the assay on RPE-1 cells (1 μM), the “DIDO and ING1 attachment to chromatin” value is on record as “only a portion of these proteins remained attached to chromatin”; the “H3T3ph level in prophase” value was “pronounced reduction of H3T3ph in prophase”. For the same molecule, in the assay on RPE-1 cells (2 μM), the “DIDO and ING1 localization on chromatin” value is “co-localization of DIDO and ING1 on poorly condensed H3K4me-positive chromatin”; the completion of mitosis entry is on record as “unable to complete mitosis”.

Molecule “H3K4me3 peptide (aa 1–12 of H3) (from UniProt P68431 2-13)” yielded an equilibrium dissociation constant (Kd) in [1] of 1.1 µM.

Take “H3K4me3T6ph peptide (aa 1–12 of histone H3) (from UniProt P68431 2-13)”: the Kd in assay [1] worked out at 5.5 µM.

With “H3T3phK4me3T6ph: triple PTM-containing peptide”, the “CSPs / binding to ING1 PHD finger” value with ING1 PHD finger [2] is “markedly reduced”.

As for “histone H3 1-20 (from UniProt P68431) H3K4me3T6ph peptide”, the “binding against the reference” value with BPTF PHD finger [3] (sites T6), with DIDO PHD finger [4] (sites T6), with ING1 PHD finger [5] (sites T6), with PHF8 PHD finger [6] (sites T6), in the assay with Rag2 PHD finger [7] (sites T6) and with Taf3 PHD finger [8] (sites T6) was “weaker” each time. The “binding against the reference” value with Rag2 PHD finger [9] (sites T6) is reported as “weaker”.

Consider “histone H3 1-20 (from UniProt P68431) H3T3phK4me3 peptide”, for which the “binding against the reference” value in the assay with BPTF PHD finger [3] (sites T3), with DIDO PHD finger [4] (sites T3), with ING1 PHD finger [5] (sites T3), with PHF8 PHD finger [6] (sites T3), with Rag2 PHD finger [7] (sites T3) and in the assay with Taf3 PHD finger [8] (sites T3) was “weaker” in each case. Also, the “binding against the reference” value (with BPTF PHD finger [10]; in the assay with DIDO PHD finger [11]; with ING1 PHD finger [12]; in assay [13]; with PHF8 PHD finger [14]; with Rag2 PHD finger [9] (sites T3)) was “weaker” each time. The “binding against the reference” value with Taf3 PHD finger [15] is “weaker”.

“histone H3 (from UniProt P68431) H3T3phK4me3T6ph peptide”: in the assay with ING1 PHD finger [16], the “binding against the reference” value is listed as “weaker”.

As to ART[Lys(Me3)]Q[pT]ARKSTG (peptide, UniProt P68431 2-13, looked up) [H3K4me3T6ph peptide (aa 1–12 of histone H3)], the “fold reduction of binding against H3K4me3” value in [17] came to 2 fold.

In the case of ART[Lys(Me3)]QTARKSTG (peptide, UniProt P68431 2-13, looked up) [H3K4me3 peptide (aa 1–12 of H3)], the Kd in assay [17] was 2.5 µM.

Broadly, the Kd is the constant that tells how readily two partners part at equilibrium. Low values mean higher affinity, high ones lower affinity.

The values above are taken from publication PMC5291243 (Nucleic Acids Research, 2016).
